Laboratory results as given in ChEMBL document CHEMBL2086341, “COX inhibitors Indomethacin and Sulindac derivatives as antiproliferative agents: synthesis, biological evaluation, and mechanism investigation” (Eur J Med Chem, 2012).
Active and inactive are the calls of the source. The rule behind the calls is not given here.

Legend:
HT-29 = test: Antiproliferative activity against human HT-29 cells after 72 hrs by MTT assay; assay type: functional, cell-based
Outline: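 HT29 colon cells grown in RPMI 1640 with 10% FBS, 2 mmol/l glutamine, 1 mmol/l pyruvate and penicillin-streptomycin at 37 °C, 5% CO2. Cells seeded at 4000/well and attached for 24 h. Treated 72 h with 1000 to 0.32 µM (5-fold dilutions), final DMSO <0.1%; DMSO vehicle controls. MTT 0.5 mg/ml for 2 h, solubilized in DMSO, A570 read. Run in quadruplicate.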

NCI-H292 = test: Antiproliferative activity against human NCI-H292 cells after 72 hrs by MTT assay; assay type: functional, cell-based; settings: NCI-H292, 72 h
MCF7 = test: Antiproliferative activity against human MCF7 cells after 72 hrs by MTT assay; assay type: functional, cell-based; settings: MCF7, 72 h
[1] = Antiproliferative activity against human MDA468 cells after 72 hrs by MTT assay; assay type: functional, cell-based; settings: MDA-MB-468, 72 h
Bos taurus [2] = species on record: Bos taurus; test: Inhibition of bovine tubulin polymerization at 25 uM using microtubule-associated protein rich tubulin measured for 20 mins by spectrophotometry
Outline: (§1)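 Bovine brain MAP-rich tubulin at 2 mg/ml in 80 mM PIPES pH 6.9, 2 mM MgCl2, 0.5 mM EGTA, 5% glycerol. Mixed with compound in DMSO or DMSO control at 37 °C. Polymerization started with GTP (2 µl of 1 mM stock) and followed as absorbance at 340 nm over 20 min.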

SK-BR-3 = test: Antiproliferative activity against human SKBR3 cells after 72 hrs by MTT assay; assay type: functional, cell-based; settings: SK-BR-3, 72 h
NCI-H522 = test: Antiproliferative activity against human NCI-H522 cells after 72 hrs by MTT assay; assay type: functional, cell-based; settings: NCI-H522, 72 h
IMR-90 = test: Cytotoxicity against human IMR90 cells after 72 hrs by MTT assay; assay type: cell-based; settings: IMR-90, 72 h
[3] = Solubility of the compound in RPMI 1640 cell culture medium; assay type: physicochemical
Bos taurus [4] = species on record: Bos taurus; test: Induction of bovine tubulin polymerization at 2 uM using microtubule-associated protein rich tubulin measured for 20 mins by spectrophotometry; outline: as §1
Bos taurus [5] = species on record: Bos taurus; test: Inhibition of bovine tubulin polymerization at 8 uM using microtubule-associated protein rich tubulin at 10 mins by spectrophotometry relative to control; outline: as §1
Bos taurus [6] = species on record: Bos taurus; test: Inhibition of bovine tubulin polymerization using microtubule-associated protein rich tubulin measured for 20 mins by spectrophotometry; outline: as §1
Bos taurus [7] = species on record: Bos taurus; test: Induction of bovine tubulin polymerization at 5 uM using microtubule-associated protein rich tubulin measured for 20 mins by spectrophotometry; outline: as §1
Bos taurus [8] = species on record: Bos taurus; test: Inhibition of bovine tubulin polymerization at 10 uM using microtubule-associated protein rich tubulin at 10 mins by spectrophotometry relative to control; outline: as §1
[9] = Homo sapiens, HT-29, 72 h, read-out: IC50

SMILES | IC50 (HT-29; [9]) | other results
CC1=C(CC(=O)NCCC(C)C)c2cc(F)ccc2/C1=C\c1ccc([S+](C)[O-])cc1 (stereo not drawn) | 1430 µM | –
COc1ccc2c(c1)c(CC(=O)NCCN1CCOCC1)c(C)n2C(=O)c1ccc(OC)c(OC)c1 | – | IC50 (HT-29; ht-29): ND(Insoluble); solubility [3]: Insoluble
COc1ccc2c(c1)c(CC(=O)NCCN1CCCCC1)c(C)n2C(=O)c1ccc(Cl)cc1 | 277 µM | –
COc1ccc(NC(=O)CC2=C(C)/C(=C/c3ccc([S+](C)[O-])cc3)c3ccc(F)cc32)cc1 (stereo not drawn) | 2540 µM | –
CCCCCC(C)NC(=O)CC1=C(C)/C(=C/c2ccc([S+](C)[O-])cc2)c2ccc(F)cc21 (stereo not drawn) | 2140 µM | –
COc1ccc2c(c1)c(CC(=O)NCCN1CCOCC1)c(C)n2C(=O)c1ccc(Br)cc1 | – | IC50 (HT-29; ht-29): ND(Insoluble); solubility [3]: Insoluble
CC1=C(CC(=O)Nc2ccc(C#N)cc2)c2cc(F)ccc2/C1=C\c1ccc([S+](C)[O-])cc1 (stereo not drawn) | 2580 µM | –
COc1ccc2c(c1)c(CC(=O)NCc1ccc(CNC(=O)Cc3c(C)n(C(=O)c4ccc(Cl)cc4)c4ccc(OC)cc34)cc1)c(C)n2C(=O)c1ccc(Cl)cc1 | – | IC50 (HT-29; ht-29): ND(Insoluble); solubility [3]: Insoluble
CC1=C(CC(=O)O)c2cc(F)ccc2/C1=C\c1ccc([S+](C)[O-])cc1 (stereo not drawn) [SULINDAC] | 1730 µM | –
COc1cccc(NC(=O)Cc2c(C)n(C(=O)c3ccc(Cl)cc3)c3ccc(OC)cc23)c1 | 1190 µM | –
COc1ccc2c(c1)c(CC(=O)Nc1ccccc1OC)c(C)n2C(=O)c1ccc(Cl)cc1 | 1120 µM | –
CCCCCCCCNC(=O)CC1=C(C)/C(=C/c2ccc([S+](C)[O-])cc2)c2ccc(F)cc21 (stereo not drawn) | 307 µM | –
COc1ccc2c(c1)c(CC(=O)O)c(C)n2C(=O)c1ccc(Cl)cc1 [INDOMETHACIN] | 1050 µM | –
COc1ccc2c(c1)c(CC(=O)NCCN1CCOCC1)c(C)n2C(=O)c1cc(OC)c(OC)c(OC)c1 | 611 µM | –
CC1=C(CC(=O)NCCCN(C)C)c2cc(F)ccc2/C1=C\c1ccc([S+](C)[O-])cc1 (stereo not drawn) | 465 µM | –
CC1=C(CC(=O)Nc2ccc(Cl)cc2)c2cc(F)ccc2/C1=C\c1ccc([S+](C)[O-])cc1 (stereo not drawn) | 1700 µM | –
CCCCCCNC(=O)Cc1c(C)n(C(=O)c2ccc(Cl)cc2)c2ccc(OC)cc12 | 1330 µM | –

Further lines, with some results ahead:

IC50 (HT-29; [9]) | SMILES | other results
29 µM | COc1ccc2c(c1)c(CC(=O)NCCN(C)C)c(C)n2C(=O)c1ccc2ccccc2c1 | –
170 µM | COc1ccc2c(c1)c(CC(=O)NCCN(C)C)c(C)n2C(=O)c1ccc(Cl)cc1 | –
52 µM | CC1=C(CC(=O)NCCN2CCCC2)c2cc(F)ccc2/C1=C\c1ccc([S+](C)[O-])cc1 (stereo not drawn) | –
7.7 µM | COc1ccc2c(c1)c(CC(=O)NCCN(C)C)c(C)n2S(=O)(=O)c1ccccc1 | IC50 (NCI-H292): 4.85 µM; IC50 (MCF7): 4.88 µM; IC50 [1]: 15.9 µM; inhibition (Bos taurus [2]): Active; IC50 (SK-BR-3): 6.39 µM; IC50 (NCI-H522): 14.1 µM; IC50 (IMR-90): 18.7 µM
140 µM | COc1cc(/C=C2/C(C)=C(CC(=O)NCCN(C)C)c3cc(F)ccc32)cc(OC)c1OC | –
38 µM | COc1ccc2c(c1)c(CC(=O)NCCN1CCCC1)c(C)n2C(=O)c1ccc(Cl)cc1 | –
34 µM | COc1ccc2c(c1)c(CC(=O)NCCN1CCCC1)c(C)n2C(=O)c1cc(OC)c(OC)c(OC)c1 | –
52 µM | COc1ccc2c(c1)c(CC(=O)Nc1ccc(I)cc1)c(C)n2C(=O)c1ccc(Cl)cc1 | –
110 µM | COc1ccc2c(c1)c(CC(=O)NCCCCCNC(=O)Cc1c(C)n(C(=O)c3ccc(Cl)cc3)c3ccc(OC)cc13)c(C)n2C(=O)c1ccc(Cl)cc1 | –
13.5 µM | COc1ccc2c(c1)c(CC(=O)NCCN(C)C)c(C)n2C(=O)c1ccc(Br)cc1 | IC50 (NCI-H292): 3.47 µM; IC50 (MCF7): 9.53 µM; IC50 [1]: 2.91 µM; inhibition (Bos taurus [2]): Active; IC50 (SK-BR-3): 4.81 µM; IC50 (NCI-H522): 10.6 µM; IC50 (IMR-90): 41.7 µM
2.7 µM | COc1ccc2c(c1)c(CC(=O)NCCN(C)C)c(C)n2C(=O)c1cc(OC)c(OC)c(OC)c1 | IC50 (NCI-H292): 0.51 µM; Activity (Bos taurus [4]): Active; inhibition (Bos taurus [5]): 20%; IC50 (MCF7): 0.9 µM; inhibition (Bos taurus [6]): Dose-dependent effect; IC50 [1]: 2.87 µM; inhibition (Bos taurus [2]): Active; IC50 (SK-BR-3): 4.63 µM; IC50 (NCI-H522): 3 µM; Activity (Bos taurus [7]): Active; inhibition (Bos taurus [8]): 56%; IC50 (IMR-90): 17.2 µM
271 µM | CC1=C(CC(=O)NCCN(C)C)c2cc(F)ccc2/C1=C\c1ccc2ccccc2c1 | –
12.4 µM | CC1=C(CC(=O)NCCN(C)C)c2cc(F)ccc2/C1=C\c1ccc(Cl)cc1 | –
11.3 µM | CSc1ccc(/C=C2/C(C)=C(CC(=O)NCCN(C)C)c3cc(F)ccc32)cc1 | –
47 µM | CC1=C(CC(=O)NCCN(C)C)c2cc(F)ccc2/C1=C\c1ccc([S+](C)[O-])cc1 (stereo not drawn) | –
124 µM | CCCCNC(=O)CC1=C(C)/C(=C/c2ccc([S+](C)[O-])cc2)c2ccc(F)cc21 (stereo not drawn) | –
68 µM | COc1ccc2c(c1)c(CC(=O)Nc1ccc(Cl)cc1)c(C)n2C(=O)c1ccc(Cl)cc1 | –
53 µM | CCCCCCNC(=O)CC1=C(C)/C(=C/c2ccc([S+](C)[O-])cc2)c2ccc(F)cc21 (stereo not drawn) | –
44 µM | COc1ccc2c(c1)c(CC(=O)NCCN(C)C)c(C)n2C(=O)c1ccc(OC)c(OC)c1 | –
20 µM | CC1=C(CC(=O)NCCN(C)C)c2cc(F)ccc2/C1=C\c1ccc(Br)cc1 | –
20 µM | COc1ccc(/C=C2/C(C)=C(CC(=O)NCCN(C)C)c3cc(F)ccc32)cc1 | –
17.8 µM | COc1ccc(C(=O)n2c(C)c(CC(=O)NCCN(C)C)c3cc(OC)ccc32)cc1 | –
